Reference: ChEMBL document CHEMBL3259670, “Discovery of 1-aryloxyethyl piperazine derivatives as Kv1.5 potassium channel inhibitors (part I)” (Eur J Med Chem, 2014)
Active and inactive are the calls of the source. The calls are words filed in the database; no cut-off is given here.

biological target: T1, Potassium voltage-gated channel subfamily A member 5 (Homo sapiens, UniProt P22460); test: Inhibition of human Kv1.5 channel expressed in HEK293 cells by whole cell patch clamp assay; assay type: cell-based; details: not given
Summary of the method: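 Whole-cell patch clamp was done on transfected HEK293 cells, harvested by trypsin and used the same day, with 4–6 MΩ pipettes at 25 °C. IKur was elicited by 500-ms steps to +60 mV from a −80 mV holding potential at 0.1 Hz. Compound was applied at least 5 min after current stabilization. IC50 came from cell-by-cell Hill fits, with at least 3 cells per concentration; mean ± SD.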

T1 sequence (P22460 whole entry): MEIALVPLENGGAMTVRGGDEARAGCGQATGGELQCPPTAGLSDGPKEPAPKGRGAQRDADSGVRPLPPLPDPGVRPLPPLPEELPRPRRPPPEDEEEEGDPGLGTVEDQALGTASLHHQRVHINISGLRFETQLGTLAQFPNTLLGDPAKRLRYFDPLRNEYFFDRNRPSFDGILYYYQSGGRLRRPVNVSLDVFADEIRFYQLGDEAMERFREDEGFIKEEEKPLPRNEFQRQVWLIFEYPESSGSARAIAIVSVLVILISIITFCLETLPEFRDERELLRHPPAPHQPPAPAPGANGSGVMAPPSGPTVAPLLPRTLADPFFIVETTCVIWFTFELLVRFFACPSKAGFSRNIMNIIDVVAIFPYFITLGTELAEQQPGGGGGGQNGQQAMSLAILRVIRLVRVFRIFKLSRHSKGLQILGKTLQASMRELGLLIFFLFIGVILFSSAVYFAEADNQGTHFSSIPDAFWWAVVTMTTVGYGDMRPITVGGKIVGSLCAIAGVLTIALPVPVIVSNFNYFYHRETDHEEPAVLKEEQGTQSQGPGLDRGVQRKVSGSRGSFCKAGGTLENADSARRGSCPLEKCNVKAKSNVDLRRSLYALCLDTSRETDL

Row | IC50 [µM] | Compound
1 | 5.5 | COc1ccc(C(=O)N2CCN(CCOc3ccc(Cl)cc3)CC2)cc1
2 | 7.33 | O=C(CN1CCN(CCOc2ccc(OC(F)(F)F)cc2)CC1)Nc1ccccc1
3 | 21.9 | COc1ccc(OCCN2CCN(C(=O)c3cccs3)CC2)cc1
4 | 3.59 | O=C(CN1CCN(CCOc2ccc(Cl)cc2)CC1)Nc1ccccc1Cl
5 | 14.5 | COc1ccc(NC(=O)CN2CCN(CCOc3ccc(C#N)cc3)CC2)cc1
6 | 3.97 | O=C(c1ccccc1)N1CCN(CCOc2ccc(Cl)cc2)CC1
7 | 68 | O=C(CN1CCN(CCOc2ccc3ccccc3c2)CC1)Nc1nccs1
8 | 28.6 | O=C(CN1CCN(CCOc2ccccc2)CC1)Nc1ccccc1
9 | 85.9 | Cc1cccc(C)c1OCCN1CCN(CC(=O)Nc2nccs2)CC1
10 | 1.48 | O=C(c1cccs1)N1CCN(CCOc2ccc(Cl)cc2Cl)CC1
11 | 4.51 | Cc1ccc(C(=O)N2CCN(CCOc3ccc(Cl)cc3)CC2)cc1
12 | 10.1 | COc1ccc(NC(=O)CN2CCN(CCOc3ccccc3)CC2)cc1
13 | 1.24 | Cc1ccccc1OCCN1CCN(CC(=O)Nc2nccs2)CC1
14 | 50.2 | Cc1ccc(OCCN2CCN(CC(=O)Nc3nccs3)CC2)cc1C
15 | 9.1 | N#Cc1ccc(OCCN2CCN(CC(=O)Nc3ccccc3)CC2)cc1
16 | 48.4 | O=C(c1cccs1)N1CCN(c2ccc(OC(F)(F)F)cc2)CC1
17 | 9.13 | COc1ccc(OCCN2CCN(CC(=O)Nc3nccs3)CC2)cc1
18 | 9.74 | O=C(c1cccs1)N1CCN(CCOc2ccccc2Cl)CC1
19 | 16.1 | Cc1ccc(NC(=O)CN2CCN(CCOc3ccccc3)CC2)cc1
20 | 37.5 | O=C(c1cccs1)N1CCN(CCOc2ccccc2)CC1
21 | 2.62 | COc1ccc(NC(=O)CN2CCN(CCOc3ccc(Cl)cc3)CC2)cc1
22 | 12.7 | O=C(c1cccs1)N1CCN(CCOc2ccc(F)cc2)CC1
23 | 3.39 | O=C(CN1CCN(CCOc2ccccc2Cl)CC1)Nc1nccs1

test system: not listed separately; test: Dissociation constant, pKa of the compound; assay type: physicochemical; details: not given
Summary of the method: (§1)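 pKa and log D at pH 7.4 were determined by Avdeef–Bucher potentiometric titration on a Gemini Profiler instrument.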

Row | pKa | Compound
24 | 5.23 | O=C(c1cccs1)N1CCN(CCOc2ccc(Cl)cc2Cl)CC1
25 | 7.11 | Cc1ccccc1OCCN1CCN(CC(=O)Nc2nccs2)CC1

test system: not listed separately; test: Partition coefficient, log D of the compound at pH 7.4; assay type: physicochemical; details: octanol/water; summary of the method: as §1

Row | logD | Compound
26 | 3.73 | O=C(c1cccs1)N1CCN(CCOc2ccc(Cl)cc2Cl)CC1
27 | 2.45 | Cc1ccccc1OCCN1CCN(CC(=O)Nc2nccs2)CC1

test system: not listed separately; test: (§2) Apparent permeability from basolateral to apical side in MDCK cells; assay type: ADME, cell-based, Canis lupus familiaris; details: dog
Summary of the method: (§3)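 Bidirectional transport (apical→basolateral and basolateral→apical) was measured in parental MDCK cells and in MDR1-MDCK cells, which stably express multidrug resistance gene 1, to assess P-glycoprotein substrate status. Apparent permeability coefficients (Papp) were determined for each direction. Efflux ratios are ratios of the directional Papp values, computed per cell line. Mean ± SD, n = 3.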

Row | Papp B→A [×10⁻⁶ cm/s] | Compound
28 | 19.1 | O=C(c1cccs1)N1CCN(CCOc2ccc(Cl)cc2Cl)CC1

test system: MDCK; test: as §2; assay type: ADME, cell-based, Canis lupus familiaris; details: dog; summary of the method: as §3

Row | Papp [nm/s] | Compound
29 | 342 | Cc1ccccc1OCCN1CCN(CC(=O)Nc2nccs2)CC1

test system: not listed separately; test: (§4) Apparent permeability from apical to basolateral side in MDCK cells; assay type: ADME, cell-based, Canis lupus familiaris; details: dog; summary of the method: as §3

Row | Papp A→B [×10⁻⁶ cm/s] | Compound
30 | 17 | O=C(c1cccs1)N1CCN(CCOc2ccc(Cl)cc2Cl)CC1

test system: MDCK; test: as §4; assay type: ADME, cell-based, Canis lupus familiaris; details: dog; summary of the method: as §3

Row | Papp [nm/s] | Compound
31 | 322 | Cc1ccccc1OCCN1CCN(CC(=O)Nc2nccs2)CC1

test system: MDR1; test: Apparent permeability from basolateral to apical side in MDCK cells expressing MDR1; assay type: ADME, cell-based, Canis lupus familiaris; details: dog, MDCK-MDR1; summary of the method: as §3

Row | Papp B→A [×10⁻⁶ cm/s] | Compound
32 | 31.5 | O=C(c1cccs1)N1CCN(CCOc2ccc(Cl)cc2Cl)CC1
33 | 32.3 | Cc1ccccc1OCCN1CCN(CC(=O)Nc2nccs2)CC1

test system: MDR1; test: Apparent permeability from apical to basolateral side in MDCK cells expressing MDR1; assay type: ADME, cell-based, Canis lupus familiaris; details: dog, MDCK-MDR1; summary of the method: as §3

Row | Papp A→B [×10⁻⁶ cm/s] | Compound
34 | 39.1 | O=C(c1cccs1)N1CCN(CCOc2ccc(Cl)cc2Cl)CC1
35 | 28.9 | Cc1ccccc1OCCN1CCN(CC(=O)Nc2nccs2)CC1

test system: MDCK; test: Efflux ratio of permeability from apical to basolateral over basolateral to apical in MDCK cells; assay type: ADME, cell-based, Canis lupus familiaris; details: dog; summary of the method: as §3

Row | Ratio | Compound
36 | 0.89 | O=C(c1cccs1)N1CCN(CCOc2ccc(Cl)cc2Cl)CC1
37 | 1.09 | Cc1ccccc1OCCN1CCN(CC(=O)Nc2nccs2)CC1

test system: MDCK; test: Efflux ratio of permeability from apical to basolateral over basolateral to apical in MDCK cells expressing MDR1; assay type: ADME, cell-based, Canis lupus familiaris; details: dog; summary of the method: as §3

Row | Ratio | Compound
38 | 1.24 | O=C(c1cccs1)N1CCN(CCOc2ccc(Cl)cc2Cl)CC1
39 | 0.92 | Cc1ccccc1OCCN1CCN(CC(=O)Nc2nccs2)CC1

test system: Rattus norvegicus; test: Inhibition of Cacl2-Ach-induced atrial fibrillation Sprague-Dawley rat model assessed as reduction in duration of atrial fibrillation at 2.5 mg/kg, ip during day 1 to day 3; assay type: functional, organism-based; set-up: dose 2.5 mg/kg; details: Cardiac atrium

Row | Compound | Activity
40 | CC(C)NCC(O)c1ccc(NS(C)(=O)=O)cc1 (centres undefined) | inactive

test system: Rattus norvegicus; test: Inhibition of Cacl2-Ach-induced atrial fibrillation Sprague-Dawley rat model assessed as reduction in duration of atrial fibrillation at 2.5 mg/kg, ip during day 4 to day 7; assay type: functional, organism-based; set-up: dose 2.5 mg/kg; details: Cardiac atrium

Row | Compound | Activity
41 | CC(C)NCC(O)c1ccc(NS(C)(=O)=O)cc1 (centres undefined) | Active

biological target: T1, Potassium voltage-gated channel subfamily A member 5; test: Inhibition of human Kv1.5 channel expressed in HEK293 cells at 11 uM by whole cell patch clamp assay; assay type: cell-based; details: not given

Row | inhibition [%] | Compound
42 | 11.9 | CCOc1ccccc1OCCN1CCN(CC(=O)Nc2nccs2)CC1
43 | 32.1 | CCOC(=O)c1ccc(OCCN2CCN(CC(=O)Nc3nccs3)CC2)cc1

test system: Rattus norvegicus; test: Inhibition of Cacl2-Ach-induced atrial fibrillation Sprague-Dawley rat model assessed as increase in atrial effective refractory period at 2.5 mg/kg, ip; details: Cardiac atrium

Row | Compound | Activity
44 | CC(C)NCC(O)c1ccc(NS(C)(=O)=O)cc1 (centres undefined) | Active
